Results: ChEMBL document CHEMBL1158769, “Macrophage activating effects of new alkamides from the roots of Echinacea species” (J Nat Prod, 2005)
In brackets after ≈: the same amount, converted by molar mass.

What was measured:
RAW264.7 = experiment: Inhibition of LPS-stimulated NO production in mouse RAW264.7 cells; assay type: functional; conditions: read-out: ID50 (the source's name)
Procedure, shortened: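 In some runs the compound medium was removed and the cells washed before LPS. Supernatant nitrite measured by Griess reagent at A550. Relative NO = (Exp-OD − Control-OD)/(LPS-OD − Control-OD) × 100%.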

[1] = Toxicity in mouse RAW264.7 cells by MTT assay; assay type: cell-based; conditions: read-out: TD50 (the source's name)
Procedure, shortened: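 RAW 264.7 cells exposed to a range of alkamide concentrations for 24 h, or for 4 h followed by 24 h in fresh medium. Cells washed, labeled with MTT for 4 h, lysed in DMSO, formazan read at A540. Viability = Exp-OD/Control-OD × 100%, with control at the same cell number.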

IC50 (RAW264.7) | SMILES | CC50 [1]
6 µg/mL (≈ 23.9 µM) | CCCCCCC/C=C/C=C/C(=O)NCC(C)C | 12.5 µg/mL (≈ 49.7 µM)
6 µg/mL (≈ 24.3 µM) | C/C=C\C=C/CC/C=C/C=C/C(=O)NCC(C)C | 50 µg/mL (≈ 202 µM)
6 µg/mL (≈ 24.3 µM) | C/C=C/C=C\CC/C=C/C=C/C(=O)NCC(C)C | 50 µg/mL (≈ 202 µM)
